Source: PubChem
In the library only some 1.7% were active in any assay of this set; here they are far more common.
APOBEC3G inh: inhibitors of human APOBEC3G DNA deaminase; Q9HC16; inhibition, % at 20 µM; 330,000 tested, 0.28% active; AID 493012; recombinant A3G, ssDNA deamination FAM/TAMRA fluorescence;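 active = inhibition of at least 40% at 20 µM, with no more than 30% in the related APOBEC3A deaminase screen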;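 also: plate controls were DMSO wells with A3G for no effect and wells lacking A3G enzyme for full effect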
CAL PDZ FP-1: blocks peptide binding to human CAL PDZ domain. Q9HD26. purified CAL PDZ, TMR-peptide fluorescence polarization, 1 h. inhibition, % at 20 µM. 330,000 tested, 0.02% active. AID 504414;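 active = highest replicate inhibition of at least 40%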;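 also: plate controls were DMSO neutral control wells for no effect and unlabeled competitor peptide control wells for full effect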
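Control set: unlabelled peptide and DMSO controls / Material: purified CerCALP PDZ construct / Timing: 1 h incubation at room temperature before polarization reading / Doses: 20 µM, one dose / Detection: fluorescence polarization (mP)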
Keap1 Nrf2 FP: inhibitors of human Keap1-Nrf2 protein-protein interaction | Q14145 | 340,000 tested, 0.15% active | inhibition, % at 9.4 µM | AID 504523 | Keap1 Kelch-Nrf2 peptide fluorescence polarization, 1536-well; in the data active = inhibition above about 12%;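 also: human Keap1 Kelch domain with fluorescein labeled Nrf2 9mer peptide probe; 0% = neutral control wells and 100% = peptide positive control; higher means more block of Keap1 binding to Nrf2 peptide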
Target sequence (Q14145 whole entry, looked up, the tested form may be a part): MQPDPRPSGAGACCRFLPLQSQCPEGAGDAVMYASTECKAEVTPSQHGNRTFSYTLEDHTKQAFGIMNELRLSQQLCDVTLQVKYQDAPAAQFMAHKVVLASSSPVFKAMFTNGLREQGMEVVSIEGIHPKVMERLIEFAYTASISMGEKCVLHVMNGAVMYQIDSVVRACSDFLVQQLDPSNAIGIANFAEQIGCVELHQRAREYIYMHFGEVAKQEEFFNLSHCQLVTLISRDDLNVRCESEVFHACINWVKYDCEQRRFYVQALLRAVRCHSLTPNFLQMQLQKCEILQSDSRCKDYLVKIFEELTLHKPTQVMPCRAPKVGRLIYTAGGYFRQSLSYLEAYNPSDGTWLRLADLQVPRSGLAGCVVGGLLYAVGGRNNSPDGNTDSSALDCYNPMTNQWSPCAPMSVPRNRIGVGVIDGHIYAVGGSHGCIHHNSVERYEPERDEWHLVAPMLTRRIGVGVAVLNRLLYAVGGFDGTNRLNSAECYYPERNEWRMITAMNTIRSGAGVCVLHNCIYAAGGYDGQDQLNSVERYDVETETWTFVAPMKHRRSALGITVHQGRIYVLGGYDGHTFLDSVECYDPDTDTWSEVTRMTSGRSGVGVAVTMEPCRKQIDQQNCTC
CAL PDZ FP-2: blocks peptide binding to the human CAL PDZ domain; purified CAL PDZ, TMR-peptide fluorescence polarization, 1 h; inhibition, % at 24.9 µM; 300,000 tested, 0.92% active;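 active = mean inhibition of at least 30% with at least half of replicates also reaching 30%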;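 also: 0% = DMSO neutral control and 100% = excess unlabeled competitor peptide PRC23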
LANA DNA inh: blocks KSHV LANA C-terminal domain binding to DNA; MBP-C-LANA/FAM-LBS DNA binding, fluorescence polarization; inhibition, % at 9 µM; 340,000 tested, 0.078% active;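 active = highest replicate inhibition at or above 60% at 9 µM, even if other replicates fall short; inactive = all replicates below 60% inhibition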;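 also: 0% = neutral control wells and 100% = 4 µM acridine orange control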
APOBEC3A inh: inhibitors of human APOBEC3A DNA deaminase; P31941; recombinant A3A, FAM/TAMRA ssDNA deamination fluorescence; inhibition, % at 20 µM; 330,000 tested, 0.41% active; AID 493011;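 active = at least 40% inhibition at 20 µM here, with at most 30% in a related deaminase screen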;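 also: plate controls were A3A with DMSO for no effect and wells lacking A3A enzyme for full effect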
* hit, by the source's call; . = not tested or not shown.

SMILES	APOBEC3G inh	CAL PDZ FP-1	Keap1 Nrf2 FP	CAL PDZ FP-2	LANA DNA inh	APOBEC3A inh
Cn1c(C(=O)N2CCCC(C(=O)c3ccc(C(F)(F)F)cc3)C2)cc(=O)n(C)c1=O (centres undefined)	-2	0	-2	-2	0	-1
COc1ccc(CNC(=O)c2cccc(C)c2[N+](=O)[O-])cc1	1	-1	-2	-5	0	4
O=C(CNC(=O)c1ccc2c(c1)OCCO2)N/N=C/c1ccc(Cl)cc1	-6	-2	-5	70*	0	-2
COc1ccc(C2CN=NC23CCCc2ccccc2C3=O)cc1 (centres undefined)	-5	-1	0	57*	0	0
COC(=O)c1cn(NC(=O)Cc2cccc(OC)c2)c(=O)c2ccccc12	-7	-1	-7	34*	-3	-3
O=C(c1cccs1)N1CC=C(c2ccccc2)CC1	-8	-1	-4	.	-1	-4
CC(C)CSc1ncnc2c1oc1nc3c(cc12)COC(C)(C)C3	-1	-3	-1	.	1	0
CC(=O)Nc1ccc(NC(=O)COC(=O)COc2ccc3ccccc3c2)cc1	-7	0	2	105*	-3	0
CCc1ccc(CN(C)Cc2nc(COc3ccccc3)no2)nc1	-1	0	0	49*	-1	1
Cc1nn(CCOc2cccc(Br)c2)c(C)c1[N+](=O)[O-]	-2	-1	7	59*	3	-3
CN(C(=O)c1ccc2c(c1)CCN2S(C)(=O)=O)c1ccccc1	-9	-1	-4	2	0	-5
CCC(C)C(NC(=O)C(C)NC(=O)CNC(=O)OC(C)(C)C)C(N)=O (centres undefined)	-7	-1	-3	-4	-1	-2
COc1cc(SC)ccc1C(=O)NC1CCCCC1	-2	-1	-1	47*	0	1
CCOC(=O)C1=NNC(C(=O)c2ccc(C)cc2)C1c1ccc(C)cc1 (centres undefined)	-5	-1	-2	0	3	-2
C/C(=N/NC(=O)Cc1cc(=O)[nH][nH]1)c1ccc([N+](=O)[O-])cc1	-7	-2	-4	36*	1	-5
COc1ccc(C(=O)NCC(=O)OCC(=O)NCc2ccco2)cc1	-1	0	3	43*	-2	2
COC(=O)CNC(=O)CN1C(=O)NC2(CCCc3ccccc32)C1=O (centres undefined)	-5	0	-1	39*	0	-4
CC(=O)CSc1nc2c(c(=O)[nH]c(=O)n2C)n1Cc1cccc(Br)c1	1	-1	3	57*	3	-4
Cn1c(=O)n(C)c2cc(/C=N/NC(N)=S)ccc21	-10	-1	-2	-1	0	-4
CC1CCCCC1NC(=O)CCC(=O)N1CCOc2ccc(Cl)cc21 (centres undefined)	-6	0	-2	3	-1	-4
O=C(Cc1n[nH]c(=O)c2ccccc12)OCC(=O)c1ccc(F)cc1	-4	-1	1	-2	-1	-1
Cc1oc2c(cc(NS(=O)(=O)c3ccc(F)cc3)c3ccccc32)c1C(=O)O	-7	-3	3	5	2	3
COc1ncnc2c1N[C@@](C)(O)c1c(F)c(F)c(F)c(F)c1S2	-1	-1	1	46*	-2	1
Nc1ccc(-c2c3ccc(=O)cc-3oc3cc(O)ccc23)c(C(=O)O)c1	-71	0	-17	.	171*	-37
O=C(COC(=O)c1ccc(Cl)c(S(=O)(=O)NCc2ccccc2)c1)NCC1CCCO1 (centres undefined)	-18	0	2	44*	-1	-9
SMILES	APOBEC3G inh	CAL PDZ FP-1	Keap1 Nrf2 FP	CAL PDZ FP-2	LANA DNA inh	APOBEC3A inh
COc1ccc(NC(=O)C2CCCN(c3nn4c(=O)cc(C)nc4s3)C2)c(OC)c1 (centres undefined)	-4	-2	-6	-1	-2	1
O=C(CNCCc1ccccc1)N1CCc2ccccc2C1	3	-1	-3	45*	-2	4
Cc1cccc(C(=O)Nc2ccc(C(=O)/C=C/c3ccncc3)cc2)c1	-8	43*	-1	-4	0	0
CC(C)n1cc(CN2CCC(n3nccc3NC(=O)CCCc3ccccc3)CC2)cn1	-2	0	-2	-3	-3	1
CCOc1ccc(NC(=O)CCN2CCN(S(=O)(=O)c3ccc(F)cc3)CC2)cc1	-4	0	-5	74*	-2	-5
Cc1cc(-n2cnnn2)ccc1C(C)C	-6	-3	-4	0	1	-3
CCc1cc(Br)ccc1NC(=S)NCCc1ccccc1	-4	-3	-6	-2	-1	0
COc1ccc(OCC(=O)Nc2nnc(S(=O)(=O)N3CCCCCC3)s2)cc1	-2	-1	-3	.	-1	-1
CN(C)S(=O)(=O)c1ccc(C(=O)N2CCN(S(=O)(=O)c3ccc4c(c3)OCCO4)CC2)cc1	.	-2	0	0	0	.
CC1CCN(c2nc3c(c(=O)[nH]c(=O)n3C)n2CCSc2ncccn2)CC1	.	0	-3	1	-1	.
Cc1nc(C)c(C(=O)N2CCCC(CCC(=O)NCc3ccc(F)c(F)c3)C2)s1 (centres undefined)	-1	-2	3	.	-2	2
COc1ccc(C(=O)CSc2nnc(CNC(=O)c3ccccc3)o2)cc1	0	0	-2	52*	-1	-1
O=C(O)c1cccc(Cn2c(Cl)c(/C=N/NC(=O)c3ccccc3)sc2=O)c1	-2	-2	-2	-2	-3	-3
Cc1ccccc1CC1SC(N)=NC1=O (centres undefined)	10	0	-1	-4	-4	1
Cc1ccc(-n2c(=O)[nH]c3cc(C(=O)NC4CCN(Cc5ccccc5)CC4)ccc3c2=O)cc1	-5	-1	5	38*	-1	0
C/C(CCc1ccco1)=N\NC(=O)CNc1cccc2ccccc12	-5	-3	0	4	1	-2
COc1ccc(OC)c(NC(=O)C2CCCN(S(=O)(=O)c3c(C)noc3C)C2)c1 (centres undefined)	-3	.	-2	-4	-1	-2
O=C(N/C(=C\c1ccc(Cl)cc1)C(=O)N1CCCCC1)c1ccco1	-3	-1	-1	82*	0	0
CN(C)c1ccc(C(=O)c2ccccc2)cc1	-5	-1	5	.	1	0
CCCN1CCN(C(=O)C2CCN(S(=O)(=O)c3ccc4c(c3)NC(=O)C(C)S4)CC2)CC1 (centres undefined)	-5	-1	-10	-7	-1	-5
CNC(=O)C(C)Sc1ccc(S(=O)(=O)N2CCOCC2)cn1 (centres undefined)	-1	0	0	-6	0	10
CCN(C(=O)COC(=O)CC1CCCCC1)c1c(N)n(Cc2ccccc2)c(=O)[nH]c1=O	-7	0	-1	-1	1	-2
O=C(Nc1cccc(C(=O)N2CCCC2)c1)C1CC1	.	-1	-1	-6	-8	.
CCc1ccc(S(=O)(=O)Nc2cc(SCC(=O)O)c(O)c3ccccc23)cc1	13	19	-29	16	2	3
